How the values were obtained:
Assay type in all cases: functional
[1] = Growth inhibition of human SNB75 cells after 48 hrs by sulforhodamine B assay; settings: SNB-75, 48 h
Procedure, shortened: (§1)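 Five-dose concentration series run across a panel of 60 human tumour cell lines. GI50 is taken as the drug concentration giving a 50% reduction in net protein increase relative to untreated control cells.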

NCI-H23 = assay: Growth inhibition of human NCI-H23 cells after 48 hrs by sulforhodamine B assay; settings: NCI-H23, 48 h; procedure, shortened: as §1
[2] = Growth inhibition of human Hs 578T cells after 48 hrs by sulforhodamine B assay
Procedure, shortened: (§2)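 Five-dose testing against a 60-line human tumor cell panel. GI50 is the drug concentration giving a 50% reduction in net protein increase relative to untreated control cells.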

[3] = Growth inhibition of human IGROV1 cells after 48 hrs by sulforhodamine B assay; settings: IGROV-1, 48 h; procedure, shortened: as §2
[4] = Growth inhibition of human HL-60(TB) cells after 48 hrs by sulforhodamine B assay; settings: HL-60, 48 h
Procedure, shortened: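 Five-dose study across the 60-cell human tumour panel. GI50 is the drug concentration giving a 50% reduction in net protein increase relative to control cells.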

SR = assay: Growth inhibition of human SR cells after 48 hrs by sulforhodamine B assay; procedure, shortened: as §1
MDA-MB-468 = assay: Growth inhibition of human MDA-MB-468 cells after 48 hrs by sulforhodamine B assay; settings: MDA-MB-468, 48 h; procedure, shortened: as §2
MCF7 = assay: Growth inhibition of human MCF7 cells after 48 hrs by sulforhodamine B assay; settings: MCF7, 48 h; procedure, shortened: as §2
[5] = Growth inhibition of human HCT116 cells after 48 hrs by sulforhodamine B assay; settings: HCT-116, 48 h; procedure, shortened: as §2
[6] = Growth inhibition of human SKOV3 cells after 48 hrs by sulforhodamine B assay; settings: SK-OV-3, 48 h; procedure, shortened: as §1
[7] = Growth inhibition of human SF295 cells after 48 hrs by sulforhodamine B assay; settings: SF-295, 48 h; procedure, shortened: as §1
U-251 = assay: Growth inhibition of human U251 cells after 48 hrs by sulforhodamine B assay; settings: U-251, 48 h; procedure, shortened: as §1
M14 = assay: Growth inhibition of human M14 cells after 48 hrs by sulforhodamine B assay; settings: M14, 48 h; procedure, shortened: as §2
[8] = Growth inhibition of human SNB19 cells after 48 hrs by sulforhodamine B assay; settings: SNB-19, 48 h; procedure, shortened: as §1
[9] = Growth inhibition of human PC3 cells after 48 hrs by sulforhodamine B assay; settings: PC-3, 48 h; procedure, shortened: as §1
KM12 = assay: Growth inhibition of human KM12 cells after 48 hrs by sulforhodamine B assay; settings: KM12, 48 h; procedure, shortened: as §2
[10] = Growth inhibition of human DU145 cells after 48 hrs by sulforhodamine B assay; settings: DU-145, 48 h; procedure, shortened: as §2
NCI-H522 = assay: Growth inhibition of human NCI-H522 cells after 48 hrs by sulforhodamine B assay; settings: NCI-H522, 48 h; procedure, shortened: as §1
[11] = Growth inhibition of human Caki1 cells after 48 hrs by sulforhodamine B assay; settings: CAKI-1, 48 h; procedure, shortened: as §2
[12] = Growth inhibition of human OVCAR3 cells after 48 hrs by sulforhodamine B assay; settings: OVCAR-3, 48 h; procedure, shortened: as §1
A549 = assay: Growth inhibition of human A549/ATCC cells after 48 hrs by sulforhodamine B assay; settings: A549, 48 h; procedure, shortened: as §2
HT-29 = assay: Growth inhibition of human HT-29 cells after 48 hrs by sulforhodamine B assay; settings: HT-29, 48 h; procedure, shortened: as §2
[13] = Growth inhibition of human MOLT4 cells after 48 hrs by sulforhodamine B assay; settings: MOLT-4, 48 h; procedure, shortened: as §1
CCRF-CEM = assay: Growth inhibition of human CCRF-CEM cells after 48 hrs by sulforhodamine B assay; procedure, shortened: as §2
786-0 = assay: Growth inhibition of human 786-0 cells after 48 hrs by sulforhodamine B assay; settings: 786-0, 48 h; procedure, shortened: as §2
[14] = Growth inhibition of human SF268 cells after 48 hrs by sulforhodamine B assay; settings: SF-268, 48 h; procedure, shortened: as §1
[15] = Growth inhibition of human HCC2998 cells after 48 hrs by sulforhodamine B assay; settings: HCC 2998, 48 h; procedure, shortened: as §2
[16] = Growth inhibition of human SF539 cells after 48 hrs by sulforhodamine B assay; settings: SF-539, 48 h; procedure, shortened: as §1
[17] = Growth inhibition of human SW620 cells after 48 hrs by sulforhodamine B assay; settings: SW-620, 48 h; procedure, shortened: as §1
ACHN = assay: Growth inhibition of human ACHN cells after 48 hrs by sulforhodamine B assay; procedure, shortened: as §2
SK-MEL-5 = assay: Growth inhibition of human SK-MEL-5 cells after 48 hrs by sulforhodamine B assay; settings: SK-MEL-5, 48 h; procedure, shortened: as §1
SK-MEL-2 = assay: Growth inhibition of human SK-MEL-2 cells after 48 hrs by sulforhodamine B assay; settings: SK-MEL-2, 48 h; procedure, shortened: as §1
[18] = Growth inhibition of human UO31 cells after 48 hrs by sulforhodamine B assay; settings: UO-31, 48 h
Procedure, shortened: (§3)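 Five-dose testing across the 60-line human tumour cell panel. GI50 is the drug concentration that gives a 50% reduction in net protein increase relative to control cells.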

[19] = Growth inhibition of human NCI-ADR-RES cells after 48 hrs by sulforhodamine B assay; procedure, shortened: as §1
[20] = Growth inhibition of human LOXIMVI cells after 48 hrs by sulforhodamine B assay; settings: LOX IMVI; procedure, shortened: as §2
A498 = assay: Growth inhibition of human A498 cells after 48 hrs by sulforhodamine B assay; settings: A498, 48 h; procedure, shortened: as §2
MDA-MB-231 = assay: Growth inhibition of human MDA-MB-231 cells after 48 hrs by sulforhodamine B assay; settings: MDA-MB-231, 48 h; procedure, shortened: as §2
[21] = Growth inhibition of human RPMI8226 cells after 48 hrs by sulforhodamine B assay; settings: RPMI-8226, 48 h; procedure, shortened: as §1
SK-MEL-28 = assay: Growth inhibition of human SK-MEL-28 cells after 48 hrs by sulforhodamine B assay; settings: SK-MEL-28, 48 h; procedure, shortened: as §1
[22] = Growth inhibition of human HOP92 cells after 48 hrs by sulforhodamine B assay; settings: HOP-92, 48 h; procedure, shortened: as §2
[23] = Growth inhibition of human UACC62 cells after 48 hrs by sulforhodamine B assay; settings: UACC-62, 48 h; procedure, shortened: as §3
[24] = Growth inhibition of human OVCAR4 cells after 48 hrs by sulforhodamine B assay; settings: OVCAR-4, 48 h; procedure, shortened: as §1
[25] = Growth inhibition of human HCT15 cells after 48 hrs by sulforhodamine B assay; settings: HCT-15, 48 h; procedure, shortened: as §2
[26] = Growth inhibition of human HOP62 cells after 48 hrs by sulforhodamine B assay; settings: HOP-62, 48 h; procedure, shortened: as §2
MDA-MB-435 = assay: Growth inhibition of human MDA-MB-435 cells after 48 hrs by sulforhodamine B assay; settings: MDA-MB-435, 48 h; procedure, shortened: as §2
[27] = Growth inhibition of human COLO205 cells after 48 hrs by sulforhodamine B assay; settings: COLO 205, 48 h; procedure, shortened: as §2

SMILES: COc1ccc(/C=C/c2cc(OC)c(OC)c(OC)c2)cc1
- GI50 [1]: 1880 nM
- GI50 (NCI-H23): 3.37 µM
- GI50 [2]: 3.09 µM
- GI50 [3]: 5.29 µM
- GI50 [4]: 3.14 µM
- GI50 (SR): 3.93 µM
- GI50 (MDA-MB-468): 2220 nM
- GI50 (MCF7): 1660 nM
- GI50 [5]: 3.23 µM
- GI50 [6]: 3.34 µM
- GI50 [7]: 2180 nM
- GI50 (U-251): 3.07 µM
- GI50 (M14): 2810 nM
- GI50 [8]: 4.85 µM
- GI50 [9]: 3.22 µM
- GI50 (KM12): 3.63 µM
- GI50 [10]: 4.23 µM
- GI50 (NCI-H522): 3.7 µM
- GI50 [11]: 3000 nM
- GI50 [12]: 3.45 µM
- GI50 (A549): 3.7 µM
- GI50 (HT-29): 2320 nM
- GI50 [13]: 3.22 µM
- GI50 (CCRF-CEM): 2890 nM
- GI50 (786-0): 5.42 µM
- GI50 [14]: 7.59 µM
- GI50 [15]: 3.59 µM
- GI50 [16]: 2180 nM
- GI50 [17]: 2070 nM
- GI50 (ACHN): 4.51 µM
- GI50 (SK-MEL-5): 2500 nM
- GI50 (SK-MEL-2): 3.95 µM
- GI50 [18]: 3.69 µM
- GI50 [19]: 3.01 µM
- GI50 [20]: 4.89 µM
- GI50 (A498): 740 nM
- GI50 (MDA-MB-231): 3.74 µM
- GI50 [21]: 6.42 µM
- GI50 (SK-MEL-28): 3.86 µM
- GI50 [22]: 7.23 µM
- GI50 [23]: 2370 nM
- GI50 [24]: 4 µM
- GI50 [25]: 2820 nM
- GI50 [26]: 3.14 µM
- GI50 (MDA-MB-435): 1040 nM
- GI50 [27]: 2070 nM

— ChEMBL document CHEMBL3792365, “Dioxol and dihydrodioxin analogs of 2- and 3-phenylacetonitriles as potent anti-cancer agents with nanomolar activity against a variety of human cancer cells” (2016)
